Assay results published in ChEMBL document CHEMBL4689842, “EUbOPEN Chemogenomics Library wave 1” (2021).
“And” between values parts separate entries of the source, which are not always exact repeats. Equal values may be shown once.

System: Fibroblast
Experiment: Multiplex assay against human fibroblast
Assay type: toxicity, cell-based
Procedure, shortened: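 Compound was added to live cells that had been stained at seeding with Hoechst33342, BioTracker Green Microtubule Cytoskeleton Dye, MitoTracker Red and Annexin V Alexa Fluor 680, and imaging followed on a CQ1 microscope at 37°C and 5% CO2. CellPathfinder machine-learning gating divided cells into Hoechst high-intensity objects or normal cells, normal cells into healthy, pyknosed or fragmented nuclei, and pyknosed cells into mitotic or apoptotic. Tubulin, mitochondrial-mass and membrane-permeability phenotypes are per cents of healthy-nucleus cells.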

[1] = 12 h, 1 µM, compound concentration 1 uM, replicate 1
[2] = 12 h, 1 µM, compound concentration 1 uM, replicate 2
[3] = 12 h, 10 µM, compound concentration 10 uM, replicate 1
[4] = 12 h, 10 µM, compound concentration 10 uM, replicate 2
[5] = 24 h, 1 µM, compound concentration 1 uM, replicate 1
[6] = 24 h, 1 µM, compound concentration 1 uM, replicate 2
[7] = 24 h, 10 µM, compound concentration 10 uM, replicate 1
[8] = 24 h, 10 µM, compound concentration 10 uM, replicate 2
[9] = 48 h, 1 µM, compound concentration 1 uM, replicate 1
[10] = 48 h, 1 µM, compound concentration 1 uM, replicate 2
[11] = 48 h, 10 µM, compound concentration 10 uM, replicate 1
[12] = 48 h, 10 µM, compound concentration 10 uM, replicate 2

CN1CCCC(n2nc(Cc3ccc(Cl)cc3)c3ccccc3c2=O)CC1.Cl (stereo unspecified) [AZELASTINE HYDROCHLORIDE]
Population Apoptotic (%) [1]: 47%
Population Fragmented Nuclei (%) [1]: 25%
Population Healthy Nuclei (%) [1]: 50%
Population Hoechst High Intensity Objects (%) [1]: 11%
Population Membrane Permeable-Phenotype (%) [1]: 26%
Population Mitochondria Different-Phenotype (%) [1]: 9%
Population Mitotic Cells (%) [1]: 52%
Population Normal (%) [1]: 88%
Population Pyknosed Nuclei (%) [1]: 23%
Population Tubulin-Different-Phenotype (%) [1]: 65%
Total Cell Count [1]: 92
Population Apoptotic (%) [2]: 25%
Population Fragmented Nuclei (%) [2]: 6%
Population Healthy Nuclei (%) [2]: 84%
Population Membrane Permeable-Phenotype (%) [2]: 7%
Population Mitochondria Different-Phenotype (%) [2]: 57%
Population Mitotic Cells (%) [2]: 75%
Population Pyknosed Nuclei (%) [2]: 8%
Population Tubulin-Different-Phenotype (%) [2]: 68%
Total Cell Count [2]: 51
Population Apoptotic (%) [3]: 74%
Population Fragmented Nuclei (%) [3]: 26%
Population Healthy Nuclei (%) [3]: 38%
Population Hoechst High Intensity Objects (%) [3]: 18%
Population Membrane Permeable-Phenotype (%) [3]: 13%
Population Mitochondria Different-Phenotype (%) [3]: 55%
Population Mitotic Cells (%) [3]: 25%
Population Normal (%) [3]: 81%
Population Pyknosed Nuclei (%) [3]: 34%
Population Tubulin-Different-Phenotype (%) [3]: 93%
Total Cell Count [3]: 138
Population Apoptotic (%) [4]: 57%
Population Fragmented Nuclei (%) [4]: 14%
Population Healthy Nuclei (%) [4]: 70%
Population Hoechst High Intensity Objects (%) [4]: 4%
Population Membrane Permeable-Phenotype (%) [4]: 84%
Population Mitochondria Different-Phenotype (%) [4]: 98%
Population Mitotic Cells (%) [4]: 42%
Population Normal (%) [4]: 95%
Population Pyknosed Nuclei (%) [4]: 15%
Population Tubulin-Different-Phenotype (%) [4]: 100%
Total Cell Count [4]: 96
Population Apoptotic (%) [5]: 40%
Population Fragmented Nuclei (%) [5]: 31%
Population Healthy Nuclei (%) [5]: 42%
Population Hoechst High Intensity Objects (%) [5]: 10%
Population Membrane Permeable-Phenotype (%) [5]: 36%
Population Mitochondria Different-Phenotype (%) [5]: 11%
Population Mitotic Cells (%) [5]: 59%
Population Normal (%) [5]: 89%
Population Pyknosed Nuclei (%) [5]: 25%
Population Tubulin-Different-Phenotype (%) [5]: 66%
Total Cell Count [5]: 95
Population Apoptotic (%) [6]: 50%
Population Fragmented Nuclei (%) [6]: 7%
Population Healthy Nuclei (%) [6]: 76%
Population Hoechst High Intensity Objects (%) [6]: 8%
Population Membrane Permeable-Phenotype (%) [6]: 10%
Population Mitochondria Different-Phenotype (%) [6]: 57%
Population Mitotic Cells (%) [6]: 50%
Population Normal (%) [6]: 91%
Population Pyknosed Nuclei (%) [6]: 15%
Population Tubulin-Different-Phenotype (%) [6]: 50%
Total Cell Count [6]: 57
Population Apoptotic (%) [7]: 84%
Population Fragmented Nuclei (%) [7]: 32%
Population Healthy Nuclei (%) [7]: 53%
Population Hoechst High Intensity Objects (%) [7]: 18%
Population Membrane Permeable-Phenotype (%) [7]: 17%
Population Mitochondria Different-Phenotype (%) [7]: 62%
Population Mitotic Cells (%) [7]: 15%
Population Normal (%) [7]: 81%
Population Pyknosed Nuclei (%) [7]: 14%
Population Tubulin-Different-Phenotype (%) [7]: 90%
Total Cell Count [7]: 161
Population Apoptotic (%) [8]: 95%
Population Fragmented Nuclei (%) [8]: 16%
Population Healthy Nuclei (%) [8]: 58%
Population Hoechst High Intensity Objects (%) [8]: 4%
Population Membrane Permeable-Phenotype (%) [8]: 98%
Population Mitochondria Different-Phenotype (%) [8]: 100%
Population Mitotic Cells (%) [8]: 4%
Population Normal (%) [8]: 95%
Population Pyknosed Nuclei (%) [8]: 25%
Population Tubulin-Different-Phenotype (%) [8]: 100%
Total Cell Count [8]: 96
Population Apoptotic (%) [9]: 58%
Population Fragmented Nuclei (%) [9]: 38%
Population Healthy Nuclei (%) [9]: 41%
Population Hoechst High Intensity Objects (%) [9]: 11%
Population Membrane Permeable-Phenotype (%) [9]: 28%
Population Mitochondria Different-Phenotype (%) [9]: 11%
Population Mitotic Cells (%) [9]: 41%
Population Normal (%) [9]: 88%
Population Pyknosed Nuclei (%) [9]: 20%
Population Tubulin-Different-Phenotype (%) [9]: 54%
Total Cell Count [9]: 95
Population Apoptotic (%) [10]: 75%
Population Fragmented Nuclei (%) [10]: 31%
Population Healthy Nuclei (%) [10]: 61%
Population Hoechst High Intensity Objects (%) [10]: 8%
Population Membrane Permeable-Phenotype (%) [10]: 10%
Population Mitochondria Different-Phenotype (%) [10]: 1%
Population Mitotic Cells (%) [10]: 25%
Population Normal (%) [10]: 91%
Population Pyknosed Nuclei (%) [10]: 7%
Population Tubulin-Different-Phenotype (%) [10]: 73%
Total Cell Count [10]: 123
Population Apoptotic (%) [11]: 90%
Population Fragmented Nuclei (%) [11]: 40%
Population Healthy Nuclei (%) [11]: 52%
Population Hoechst High Intensity Objects (%) [11]: 30%
Population Membrane Permeable-Phenotype (%) [11]: 13%
Population Mitochondria Different-Phenotype (%) [11]: 34%
Population Mitotic Cells (%) [11]: 10%
Population Normal (%) [11]: 69%
Population Pyknosed Nuclei (%) [11]: 6%
Population Tubulin-Different-Phenotype (%) [11]: 84%
Total Cell Count [11]: 207
Population Apoptotic (%) [12]: 66%
Population Fragmented Nuclei (%) [12]: 38%
Population Healthy Nuclei (%) [12]: 57%
Population Hoechst High Intensity Objects (%) [12]: 25%
Population Membrane Permeable-Phenotype (%) [12]: 22%
Population Mitochondria Different-Phenotype (%) [12]: 39%
Population Mitotic Cells (%) [12]: 33%
Population Normal (%) [12]: 74%
Population Pyknosed Nuclei (%) [12]: 3%
Population Tubulin-Different-Phenotype (%) [12]: 88%
Total Cell Count [12]: 253

O=C(NCCN1CCOCC1)c1ccc2c(c1)C(=O)c1ccc(Nc3ccc(F)c(NC(=O)c4ccccc4)c3)cc1CC2 [FS-694]
Population Apoptotic (%) [3]: 65% and 38%
Population Fragmented Nuclei (%) [3]: 35% and 51%
Population Healthy Nuclei (%) [3]: 49% and 32%
Population Mitotic Cells (%) [3]: 34% and 61%
Population Normal (%) [3]: 81% and 29%
Population Pyknosed Nuclei (%) [3]: 14%
Population Tubulin-Different-Phenotype (%) [3]: 20% and 24%
Total Cell Count [3]: 371 and 970
Population Apoptotic (%) [4]: 72% and 68%
Population Fragmented Nuclei (%) [4]: 57%
Population Healthy Nuclei (%) [4]: 27% and 29%
Population Hoechst High Intensity Objects (%) [4]: 44% and 82%
Population Membrane Permeable-Phenotype (%) [4]: 21% and 20%
Population Mitochondria Different-Phenotype (%) [4]: 15% and 0%
Population Mitotic Cells (%) [4]: 27% and 31%
Population Pyknosed Nuclei (%) [4]: 15% and 13%
Population Apoptotic (%) [7]: 44% and 59%
Population Fragmented Nuclei (%) [7]: 50% and 35%
Population Healthy Nuclei (%) [7]: 36% and 50%
Population Membrane Permeable-Phenotype (%) [7]: 8%
Population Mitochondria Different-Phenotype (%) [7]: 13% and 7%
Population Mitotic Cells (%) [7]: 55% and 40%
Population Normal (%) [7]: 34% and 80%
Population Pyknosed Nuclei (%) [7]: 13% and 14%
Population Tubulin-Different-Phenotype (%) [7]: 25% and 24%
Total Cell Count [7]: 927 and 391
Population Apoptotic (%) [8]: 80% and 55%
Population Fragmented Nuclei (%) [8]: 43% and 57%
Population Healthy Nuclei (%) [8]: 40% and 27%
Population Hoechst High Intensity Objects (%) [8]: 50% and 77%
Population Membrane Permeable-Phenotype (%) [8]: 16% and 15%
Population Mitochondria Different-Phenotype (%) [8]: 20% and 0%
Population Mitotic Cells (%) [8]: 20% and 44%
Population Normal (%) [8]: 50% and 22%
Population Pyknosed Nuclei (%) [8]: 16% and 15%
Population Tubulin-Different-Phenotype (%) [8]: 20% and 9%
